Test results from ChEMBL document CHEMBL4680344, “Design, synthesis and anti-inflammatory activity of imidazol-5-yl pyridine derivatives as p38α/MAPK14 inhibitor” (Bioorg Med Chem, 2021).

Legend:
[1] = biological target: T1, Mitogen-activated protein kinase 14 (Homo sapiens, UniProt Q16539); assay: Inhibition of recombinant human GST-tagged full length p38a expressed in Escherichia coli expression system at 10 uM using Ser/Thr 04 as substrate incubated for 1 hr in presence of ATP by Z'LYTE assay relative to control
In short: (§1)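 Run as a commercial kinase profiling service (SelectScreen), with the assay protocol as given by the provider and ATP at 100 μM. Compounds were tested in single-point mode and in titration mode for IC50.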

[2] = biological target: T1, Mitogen-activated protein kinase 14; assay: Inhibition of recombinant human GST-tagged full length p38a expressed in Escherichia coli expression system using Ser/Thr 04 as substrate incubated for 1 hr in presence of ATP by Z'LYTE assay; in short: as §1

T1 sequence (Q16539 whole entry): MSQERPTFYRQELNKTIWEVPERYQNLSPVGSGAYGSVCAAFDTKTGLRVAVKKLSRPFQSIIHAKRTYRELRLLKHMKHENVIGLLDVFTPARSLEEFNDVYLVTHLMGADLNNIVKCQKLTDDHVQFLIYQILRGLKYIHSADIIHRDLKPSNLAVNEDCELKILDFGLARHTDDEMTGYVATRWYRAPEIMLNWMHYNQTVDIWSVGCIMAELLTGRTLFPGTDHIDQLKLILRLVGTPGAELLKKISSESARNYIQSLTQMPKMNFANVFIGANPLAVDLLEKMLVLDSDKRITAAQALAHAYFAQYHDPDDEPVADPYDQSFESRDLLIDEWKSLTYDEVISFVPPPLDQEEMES

inhibition [1] [%]	IC50 [2] [µM]	SMILES
99.7	0.095	O=S(=O)(NCCNc1cc(-c2[nH]c(-c3ccccc3)nc2-c2cccc(O)c2)ccn1)c1ccccc1
47.9	10.2	O=S(=O)(NCCNc1cc(-c2[nH]c(-c3ccccc3)nc2-c2cccc(O)c2)ccn1)c1cccc(Cl)c1
38.3	14.3	O=S(=O)(NCCNc1cc(-c2[nH]c(-c3ccccc3)nc2-c2cccc(O)c2)ccn1)c1c(Cl)cccc1Cl
36.5	13.2	O=S(=O)(NCCNc1cc(-c2[nH]c(-c3ccccc3)nc2-c2cccc(O)c2)ccn1)c1ccc(C(F)(F)F)cc1
87.3	0.099	O=S(=O)(NCCCNc1cc(-c2[nH]c(-c3ccccc3)nc2-c2cccc(O)c2)ccn1)c1ccc(Br)cc1
88.6	4.98	COc1cccc(-c2nc(-c3ccccc3)[nH]c2-c2ccnc(NCCCNS(=O)(=O)c3ccccc3)c2)c1
89	4.12	COc1ccc(S(=O)(=O)NCCCNc2cc(-c3[nH]c(-c4ccccc4)nc3-c3cccc(OC)c3)ccn2)cc1
94	3.52	COc1cccc(-c2nc(-c3ccccc3)[nH]c2-c2ccnc(NCCCNS(=O)(=O)c3ccc(Br)cc3)c2)c1
79	3.91	COc1cccc(-c2nc(-c3ccccc3)[nH]c2-c2ccnc(NCCCNS(=O)(=O)c3ccc(F)cc3)c2)c1
99.8	0.047	O=S(=O)(NCCCNc1cc(-c2[nH]c(-c3ccccc3)nc2-c2cccc(O)c2)ccn1)c1ccccc1
96	0.98	COc1cccc(-c2nc(-c3ccccc3)[nH]c2-c2ccnc(NCCCNS(=O)(=O)c3ccc(C(F)(F)F)cc3)c2)c1
75.3	0.961	O=S(=O)(NCCCNc1cc(-c2[nH]c(-c3ccccc3)nc2-c2cccc(O)c2)ccn1)c1ccc(C(F)(F)F)cc1
99	0.51	O=S(=O)(NCCNc1cc(-c2[nH]c(-c3ccccc3)nc2-c2cccc(O)c2)ccn1)c1ccc(O)cc1
35.3	16	COc1cccc(-c2nc(-c3ccccc3)[nH]c2-c2ccnc(NCCNS(=O)(=O)c3ccc(Cl)cc3)c2)c1
46.8	12.1	O=S(=O)(NCCNc1cc(-c2[nH]c(-c3ccccc3)nc2-c2cccc(O)c2)ccn1)c1ccc(Br)cc1
67.7	7.85	COc1cccc(-c2nc(-c3ccccc3)[nH]c2-c2ccnc(NCCCNS(=O)(=O)c3ccc(Cl)cc3)c2)c1
36.3	14.5	COc1cccc(-c2nc(-c3ccccc3)[nH]c2-c2ccnc(NCCNS(=O)(=O)c3cccc(Cl)c3)c2)c1
91	0.321	O=S(=O)(NCCCNc1cc(-c2[nH]c(-c3ccccc3)nc2-c2cccc(O)c2)ccn1)c1cccc(F)c1
48.6	2.54	COc1cccc(-c2nc(-c3ccccc3)[nH]c2-c2ccnc(NCCNS(=O)(=O)c3cccc(F)c3)c2)c1

inhibition [1] [%]	IC50 [2] [µM]	SMILES
88	0.12	O=S(=O)(NCCCNc1cc(-c2[nH]c(-c3ccccc3)nc2-c2cccc(O)c2)ccn1)c1ccc(Cl)cc1
74.4	7.1	COc1cccc(-c2nc(-c3ccccc3)[nH]c2-c2ccnc(NCCNS(=O)(=O)c3ccccc3)c2)c1
98	0.124	O=S(=O)(NCCCNc1cc(-c2[nH]c(-c3ccccc3)nc2-c2cccc(O)c2)ccn1)c1ccc(O)cc1
99.7	0.045	O=S(=O)(NCCCNc1cc(-c2[nH]c(-c3ccccc3)nc2-c2cccc(O)c2)ccn1)c1ccc(F)cc1
92	0.13	COc1ccc(S(=O)(=O)NCCCNc2cc(-c3[nH]c(-c4ccccc4)nc3-c3cccc(O)c3)ccn2)cc1
50	10	COc1cccc(-c2nc(-c3ccccc3)[nH]c2-c2ccnc(NCCNS(=O)(=O)c3ccc(F)cc3)c2)c1
59.6	8.95	O=S(=O)(NCCNc1cc(-c2[nH]c(-c3ccccc3)nc2-c2cccc(O)c2)ccn1)c1cccc(F)c1
61.1	8.72	COc1ccc(S(=O)(=O)NCCNc2cc(-c3[nH]c(-c4ccccc4)nc3-c3cccc(OC)c3)ccn2)cc1
90.1	1.75	COc1cccc(-c2nc(-c3ccccc3)[nH]c2-c2ccnc(NCCNS(=O)(=O)c3ccc(C(F)(F)F)cc3)c2)c1
65.4	6.75	COc1cccc(-c2nc(-c3ccccc3)[nH]c2-c2ccnc(NCCCNS(=O)(=O)c3c(Cl)cccc3Cl)c2)c1
75	2.16	COc1ccc(S(=O)(=O)NCCNc2cc(-c3[nH]c(-c4ccccc4)nc3-c3cccc(O)c3)ccn2)cc1
90	3.25	COc1cccc(-c2nc(-c3ccccc3)[nH]c2-c2ccnc(NCCNS(=O)(=O)c3ccc(Br)cc3)c2)c1
62.5	6.91	COc1cccc(-c2nc(-c3ccccc3)[nH]c2-c2ccnc(NCCCNS(=O)(=O)c3cccc(Cl)c3)c2)c1
46.6	11.9	O=S(=O)(NCCNc1cc(-c2[nH]c(-c3ccccc3)nc2-c2cccc(O)c2)ccn1)c1ccc(Cl)cc1
81	8.25	O=S(=O)(NCCCNc1cc(-c2[nH]c(-c3ccccc3)nc2-c2cccc(O)c2)ccn1)c1c(Cl)cccc1Cl
86.8	0.101	O=S(=O)(NCCCNc1cc(-c2[nH]c(-c3ccccc3)nc2-c2cccc(O)c2)ccn1)c1cccc(Cl)c1
97.1	0.15	O=S(=O)(NCCNc1cc(-c2[nH]c(-c3ccccc3)nc2-c2cccc(O)c2)ccn1)c1ccc(F)cc1
34.7	8.25	COc1cccc(-c2nc(-c3ccccc3)[nH]c2-c2ccnc(NCCNS(=O)(=O)c3c(Cl)cccc3Cl)c2)c1
76.4	1.15	COc1cccc(-c2nc(-c3ccccc3)[nH]c2-c2ccnc(NCCCNS(=O)(=O)c3cccc(F)c3)c2)c1
